Series [1] concerns the target T1, ATP-dependent translocase ABCB1 (Homo sapiens, UniProt P08183). Description: Reversal of ABCB1-mediated multidrug resistance in human A2780/ADR cells assessed as resistance factor by measuring [GI50(resistant cell line without or with compound)/ GI50(sensitive cell line)] at 1 uM incubated for 72 hrs by MTT assay (reference value: 49). The series is classed as cell-based. Put shortly:
(§1)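 MDR reversal assay with daunorubicin at 10 nM–10 µM, alone or with test compound at 0.5, 1, 5 or 10 µM. Resistant cells were ABCB1-overexpressing A2780/ADR or MDCK II MDR1, with sensitive A2780 or MDCK II cells as comparators. Resistance factor = resistant GI50 / sensitive GI50. EC50 was derived from resistance factors versus modulator concentration. Values are from ≥3 experiments in duplicate ± SEM.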
A general note: Tetrazolium assays rely on reduction of a dye to a coloured formazan, in cell work by metabolically active cells.

The target of series [2] is T2, Broad substrate specificity ATP-binding cassette transporter ABCG2 (Homo sapiens, UniProt Q9UNQ0).
T2 sequence (Q9UNQ0 whole entry): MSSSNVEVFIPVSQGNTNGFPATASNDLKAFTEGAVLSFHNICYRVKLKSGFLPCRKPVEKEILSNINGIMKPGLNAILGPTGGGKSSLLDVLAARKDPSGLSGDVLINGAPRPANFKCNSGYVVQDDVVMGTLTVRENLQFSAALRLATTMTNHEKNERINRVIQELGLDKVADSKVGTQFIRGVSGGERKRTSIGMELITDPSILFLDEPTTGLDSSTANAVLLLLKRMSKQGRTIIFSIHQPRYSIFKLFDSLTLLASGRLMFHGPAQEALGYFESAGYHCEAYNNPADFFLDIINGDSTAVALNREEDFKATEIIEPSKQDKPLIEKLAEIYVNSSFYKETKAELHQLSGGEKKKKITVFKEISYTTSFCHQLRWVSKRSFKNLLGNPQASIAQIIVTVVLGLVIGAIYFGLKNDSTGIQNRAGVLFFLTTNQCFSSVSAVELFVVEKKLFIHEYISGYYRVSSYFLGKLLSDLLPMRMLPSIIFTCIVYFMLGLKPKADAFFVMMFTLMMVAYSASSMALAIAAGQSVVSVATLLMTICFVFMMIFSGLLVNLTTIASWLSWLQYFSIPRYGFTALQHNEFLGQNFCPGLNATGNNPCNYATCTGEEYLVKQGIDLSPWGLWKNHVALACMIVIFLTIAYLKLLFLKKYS
Description: Reversal of ABCG2 (unknown origin)-mediated multidrug resistance in MDCK2 cells co-expressing BCRP (unknown origin) assessed as resistance factor by measuring [GI50(resistant cell line without or with compound)/ GI50(sensitive cell line)] at 5 uM incubated for 72 hrs by MTT assay (reference value: 27). Type of series: cell-based.

The target in series [3] is T3, Multidrug resistance-associated protein 1 (Homo sapiens, UniProt P33527). Description: Inhibition of ABCC1 in human H69AR cells preincubated for 30 mins followed by calcein-AM addition measured at 60 secs time interval by fluorescence assay. The series is classed as cell-based. Put shortly: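 Calcein AM accumulation assay in H69AR small-cell lung cancer cells, which express only ABCC1. Inhibited efflux lets calcein AM build up intracellularly, where esterases cleave it to fluorescent calcein. The screen used 10 µM, scaled to a standard ABCC1 inhibitor at 10 µM as 100%. Hits reaching ≥20% inhibition (+SEM) went on to IC50 curves, constrained to that 100% maximum. Values are means of ≥3 independent experiments in duplicate ± SEM.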
T3 sequence (P33527 whole entry): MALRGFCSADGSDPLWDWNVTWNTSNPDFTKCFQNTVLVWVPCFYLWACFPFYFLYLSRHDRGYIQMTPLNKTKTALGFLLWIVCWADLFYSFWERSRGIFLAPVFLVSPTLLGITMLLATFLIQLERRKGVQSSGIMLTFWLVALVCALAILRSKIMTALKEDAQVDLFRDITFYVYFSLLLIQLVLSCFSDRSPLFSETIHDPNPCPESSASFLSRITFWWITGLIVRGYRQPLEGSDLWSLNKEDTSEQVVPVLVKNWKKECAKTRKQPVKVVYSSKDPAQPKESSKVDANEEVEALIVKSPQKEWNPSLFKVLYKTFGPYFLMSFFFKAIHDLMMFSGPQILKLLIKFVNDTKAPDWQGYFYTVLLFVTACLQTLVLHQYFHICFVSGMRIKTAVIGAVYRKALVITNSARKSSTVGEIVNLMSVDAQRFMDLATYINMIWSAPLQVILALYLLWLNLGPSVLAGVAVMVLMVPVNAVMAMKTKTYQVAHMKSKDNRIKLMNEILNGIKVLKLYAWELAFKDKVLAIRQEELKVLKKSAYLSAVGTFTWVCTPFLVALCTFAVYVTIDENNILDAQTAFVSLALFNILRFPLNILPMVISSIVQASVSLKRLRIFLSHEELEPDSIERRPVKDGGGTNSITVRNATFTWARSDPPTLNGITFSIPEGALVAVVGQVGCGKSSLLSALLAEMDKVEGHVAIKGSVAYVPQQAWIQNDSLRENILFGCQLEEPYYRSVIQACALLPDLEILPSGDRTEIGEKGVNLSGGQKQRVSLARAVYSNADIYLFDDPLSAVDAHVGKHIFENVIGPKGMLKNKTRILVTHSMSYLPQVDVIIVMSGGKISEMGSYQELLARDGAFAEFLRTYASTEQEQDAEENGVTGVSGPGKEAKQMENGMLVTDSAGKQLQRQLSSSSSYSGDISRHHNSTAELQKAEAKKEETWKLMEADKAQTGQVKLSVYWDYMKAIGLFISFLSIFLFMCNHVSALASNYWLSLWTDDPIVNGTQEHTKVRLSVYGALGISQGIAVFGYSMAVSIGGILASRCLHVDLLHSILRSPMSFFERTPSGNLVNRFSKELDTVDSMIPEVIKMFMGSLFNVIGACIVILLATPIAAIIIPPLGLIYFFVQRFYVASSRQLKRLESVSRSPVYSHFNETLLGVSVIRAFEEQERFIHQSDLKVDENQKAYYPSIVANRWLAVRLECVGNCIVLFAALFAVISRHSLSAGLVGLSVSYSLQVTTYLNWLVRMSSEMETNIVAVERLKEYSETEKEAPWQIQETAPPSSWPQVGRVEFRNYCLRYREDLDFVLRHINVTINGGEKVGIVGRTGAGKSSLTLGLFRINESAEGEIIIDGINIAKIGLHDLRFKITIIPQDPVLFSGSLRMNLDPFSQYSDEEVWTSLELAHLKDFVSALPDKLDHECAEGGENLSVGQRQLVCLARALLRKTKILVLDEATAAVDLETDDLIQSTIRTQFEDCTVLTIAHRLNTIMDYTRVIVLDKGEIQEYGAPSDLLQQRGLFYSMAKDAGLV

For series [4], the target named is T2, Broad substrate specificity ATP-binding cassette transporter ABCG2. Description: Reversal of ABCG2-mediated multidrug resistance in human MCF-7/MX cells assessed as resistance factor by measuring [GI50(resistant cell line without or with compound)/ GI50(sensitive cell line)] incubated for 72 hrs by MTT assay (reference value: 789).
The target of series [5] is T3, Multidrug resistance-associated protein 1. Description: Competitive inhibition of ABCC1-mediated calcein-AM transport in human H69AR cells at 0.316 to 1.78 uM by Lineweaver-Burk plot analysis. The series is classed as cell-based. Put shortly:
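Kinetic study of calcein AM transport by Lineweaver-Burk analysis. ABCC1 was studied in H69AR cells with calcein AM at 0.25, 0.3, 0.45, 0.6 and 0.8 µM and inhibitor at 0.316, 0.562, 1.00 and 1.78 µM plus a zero control. ABCB1 was studied in A2780/ADR cells with calcein AM at 0.2–0.8 µM and inhibitor at 0.056, 0.100, 0.178 and 0.316 µM plus a zero control.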

Series [6] is described as follows: Growth inhibition of MDCK2 cells co-expressing MRP1 (unknown origin) incubated for 72 hrs by MTT assay. Type of series: cell-based, Canis lupus familiaris, MDCK-II. The conditions noted are these: dog. Summed up: (§2)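 MTT-based cytotoxicity assay giving GI50 of the compound alone in each listed parental, selected or transfected cell line.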
The nature of series [7]: Growth inhibition of human A2780 cells incubated for 72 hrs by MTT assay. Type of series: cell-based. Put shortly: as §2
For series [8], the target named is T2, Broad substrate specificity ATP-binding cassette transporter ABCG2. Description: Reversal of ABCG2 (unknown origin)-mediated multidrug resistance in MDCK2 cells co-expressing BCRP (unknown origin) assessed as resistance factor by measuring [GI50(resistant cell line without or with compound)/ GI50(sensitive cell line)] at 1 uM incubated for 72 hrs by MTT assay (reference value: 27). Type of series: cell-based.

The target of series [9] is T3, Multidrug resistance-associated protein 1. Description: Reversal of ABCC1 (unknown origin)-mediated multidrug resistance in MDCK2 cells co-expressing MRP1 (unknown origin) assessed as resistance factor by measuring [GI50(resistant cell line without or with compound)/ GI50(sensitive cell line)] at 0.5 uM incubated for 72 hrs by MTT assay (reference value: 7). The series is classed as cell-based.

The target of series [10] is T1, ATP-dependent translocase ABCB1. Description: Inhibition of ABCB1 in human A2780/ADR cells preincubated for 30 mins followed by calcein AM addition and measured at 60 secs time interval by fluorescence assay. Type of series: cell-based.
A short description of series [11]: Growth inhibition of human A2780/ADR cells incubated for 72 hrs by MTT assay. The series is classed as cell-based. Put shortly: as §2
Series [12] addresses T1, ATP-dependent translocase ABCB1. Description: Reversal of ABCB1 (unknown origin)-mediated multidrug resistance in MDCK2 cells co-expressing MDR1 (unknown origin) assessed as resistance factor by measuring [GI50(resistant cell line without or with compound)/ GI50(sensitive cell line)] at 1 uM incubated for 72 hrs by MTT assay (reference value: 17). Type of series: cell-based. Summed up:
as §1

For series [13] the target is unchanged. Description: Reversal of ABCB1 (unknown origin)-mediated multidrug resistance in MDCK2 cells co-expressing MDR1 (unknown origin) assessed as resistance factor by measuring [GI50(resistant cell line without or with compound)/ GI50(sensitive cell line)] at 5 uM incubated for 72 hrs by MTT assay (reference value: 17). Type of series: cell-based. Summed up: as §1

Series [14] concerns the target T2, Broad substrate specificity ATP-binding cassette transporter ABCG2. Description: Reversal of ABCG2 (unknown origin)-mediated multidrug resistance in MDCK2 cells co-expressing BCRP (unknown origin) assessed as resistance factor by measuring [GI50(resistant cell line without or with compound)/ GI50(sensitive cell line)] at 0.5 uM incubated for 72 hrs by MTT assay (reference value: 27). The series is classed as cell-based.

The target is the same in series [15]. Description: Inhibition of ABCG2 (unknown origin) expressed in MDCK2 cells co-expressing BCRP (unknown origin) assessed as effect on pheophorbide A accumulation pre-incubated for 20 mins followed by pheophorbide A addition and measured after 120 mins by flow cytometric analysis. The series is classed as cell-based. Summed up: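 Pheophorbide A accumulation assay in ABCG2-transfected MDCK II BCRP cells. Ko143 at 10 µM set 100% and no compound set 0%. Screening was at 10 µM; compounds reaching >20% (+SEM) got IC50 curves constrained to the Ko143 maximum at 10 µM. Values are reported as mean ± SEM.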
In general terms: In flow cytometry, cells or beads pass a laser one at a time.

pIC50: −log10 of the molar value.

What is called pIC50 is the negative decadic logarithm of the IC50, by convention in mol/L. For orientation: GI50 means the concentration giving 50% growth inhibition. A lower GI50 goes with greater sensitivity of the cells.

T1 sequence (P08183 whole entry): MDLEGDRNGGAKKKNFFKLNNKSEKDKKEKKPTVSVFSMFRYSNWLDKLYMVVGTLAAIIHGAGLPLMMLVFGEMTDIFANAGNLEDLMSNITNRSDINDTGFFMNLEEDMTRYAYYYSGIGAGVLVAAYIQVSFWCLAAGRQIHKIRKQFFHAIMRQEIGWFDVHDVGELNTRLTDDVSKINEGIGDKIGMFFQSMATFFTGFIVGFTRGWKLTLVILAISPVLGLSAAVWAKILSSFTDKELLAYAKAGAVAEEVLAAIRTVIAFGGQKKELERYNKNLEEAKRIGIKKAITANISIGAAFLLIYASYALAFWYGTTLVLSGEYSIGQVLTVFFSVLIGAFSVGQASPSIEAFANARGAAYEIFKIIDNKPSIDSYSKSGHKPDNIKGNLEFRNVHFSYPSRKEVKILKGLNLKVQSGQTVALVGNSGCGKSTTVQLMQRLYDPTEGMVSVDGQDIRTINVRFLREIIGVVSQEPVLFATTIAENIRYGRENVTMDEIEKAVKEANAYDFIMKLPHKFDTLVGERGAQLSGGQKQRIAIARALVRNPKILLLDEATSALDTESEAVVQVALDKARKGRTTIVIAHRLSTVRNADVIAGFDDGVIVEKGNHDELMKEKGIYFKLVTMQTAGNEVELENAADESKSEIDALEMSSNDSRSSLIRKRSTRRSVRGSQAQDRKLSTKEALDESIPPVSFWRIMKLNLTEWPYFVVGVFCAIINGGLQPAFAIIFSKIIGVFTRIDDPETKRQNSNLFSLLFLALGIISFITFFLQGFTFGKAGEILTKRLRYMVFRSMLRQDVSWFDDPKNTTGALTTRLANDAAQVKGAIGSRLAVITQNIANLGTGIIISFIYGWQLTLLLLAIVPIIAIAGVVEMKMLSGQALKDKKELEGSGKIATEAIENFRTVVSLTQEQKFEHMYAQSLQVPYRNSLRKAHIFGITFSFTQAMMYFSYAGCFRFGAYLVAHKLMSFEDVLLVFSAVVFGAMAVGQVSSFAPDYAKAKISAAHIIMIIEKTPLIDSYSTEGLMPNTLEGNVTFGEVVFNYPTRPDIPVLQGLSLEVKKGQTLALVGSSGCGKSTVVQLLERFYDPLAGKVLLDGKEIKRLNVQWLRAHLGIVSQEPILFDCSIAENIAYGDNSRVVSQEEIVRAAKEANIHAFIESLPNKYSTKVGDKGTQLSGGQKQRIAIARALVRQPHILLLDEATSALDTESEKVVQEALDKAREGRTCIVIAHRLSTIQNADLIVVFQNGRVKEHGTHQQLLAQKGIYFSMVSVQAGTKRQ

As to `CC1CCc2c(sc3nc(-c4cccnc4)nc(N4CCN(C(C(N)=O)c5ccccc5)CC4)c23)C1` (stereo not given), the RatioGI50 was found to be 20 in series [1]; 4.5 in [2]; 53 in series [4]; 17 in series [8]; 4.7 in series [9]; 4.3 in series [12]. Besides, the RatioGI50 in series [13] is listed as 0.9; in series [14], 21. In addition, the negative logarithm of the IC50 (pIC50) was 5.30 in [3], 5.76 in [10] and 5.62 in series [15]. Besides, the “inhibition (INH)” value in series [5] is “Active”. Also, the figures for the GI50 at 72 h in series [6], in series [7] and in series [11] were 42.4 µM, 24.6 µM and 25.8 µM, respectively.
